Source: ChEMBL document CHEMBL3244385, “Antitumor anthracycline antibiotics. Structure-activity and structure-cardiotoxicity relationships of rubidazone analogues” (J Med Chem, 1978)

Columns and labels:
Rattus norvegicus [1] = species: Rattus norvegicus; experiment: Cardiotoxicity in rat ECG model; settings: in vivo
[2] = Half life in 0.01 M phosphate buffer at 10 uM at pH 7.4 at 50 degC; format: physicochemical
Outline: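 Drug at 1×10^-5 M in 0.01 M phosphate, pH 7.4, 50 °C, no DNA. Absorbance followed continuously for 3 h at a drug-specific wavelength (345 or 259 nm). Buffer baseline subtracted. Data fit to A = ΣA0 + c·e^(-kt), with ΣA0 the absorbance of daunorubicin plus the […], and t1/2 derived from the fit.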

P388 [3] = experiment: In vivo antitumor activity against mouse P388 cells allografted in BDF/CDF mouse assessed as host survival time at 0.25 mg/kg, ip administered on days 1 to 9 relative to control; format: functional; settings: route intraperitoneal
Outline: (§1)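 P-388 lymphocytic leukemia, 10⁶ cells injected ip into BDF or CDF mice on day 0; drug given ip daily on days 1-9 at the stated dose. Read-out T/C: average survival time of treated mice as percent of untreated controls. Assays run by NCI Drug Research and Development Program.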

Calf thymus DNA = experiment: Binding affinity to calf thymus DNA assessed as change in melting temperature at 5 uM by spectrophotometer analysis; format: nucleic-acid assay; settings: Bos taurus
Outline: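 Drug dissolved in Me2SO, diluted with buffer, then mixed with calf thymus DNA. Final mix: 0.01 M phosphate pH 7, 5×10^-5 M DNA, 5×10^-6 M drug, 10^-5 M EDTA, 5% Me2SO. Absorbance at 259 nm recorded every 30 s while heating at 18 °C/h. Tm is the midpoint of the corrected curve; the shift is taken against DNA alone.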

[4] = Dissociation constant, pKa of Ar-COOH group of the compound; format: physicochemical
P388 [5] = experiment: In vivo antitumor activity against mouse P388 cells allografted in BDF/CDF mouse assessed as host survival time at 1 mg/kg, ip administered on days 1 to 9 relative to control; format: functional; settings: route intraperitoneal
Outline: as §1

L1210 [6] = experiment: Inhibition of RNA synthesis in mouse L1210 cells; format: functional; settings: read-out: ED50 (the source's name)
Rattus norvegicus [7] = species: Rattus norvegicus; experiment: Cardiotoxicity in rat ECG model relative to adriamycin; settings: in vivo
L1210 [8] = experiment: Inhibition of DNA synthesis in mouse L1210 cells; format: functional; settings: read-out: ED50 (the source's name)
P388 [9] = experiment: In vivo antitumor activity against mouse P388 cells allografted in BDF/CDF mouse assessed as host survival time at 4 mg/kg, ip administered on days 1 to 9 relative to control; format: functional; settings: route intraperitoneal
Outline: as §1

P388 [10] = experiment: In vivo antitumor activity against mouse P388 cells allografted in BDF/CDF mouse assessed as host survival time at 8 mg/kg, ip administered on days 1 to 9 relative to control; format: functional; settings: route intraperitoneal
Outline: as §1

P388 [11] = experiment: In vivo antitumor activity against mouse P388 cells allografted in BDF/CDF mouse assessed as host survival time at 0.5 mg/kg, ip administered on days 1 to 9 relative to control; format: functional; settings: route intraperitoneal
Outline: as §1

P388 [12] = experiment: In vivo antitumor activity against mouse P388 cells allografted in BDF/CDF mouse assessed as host survival time at 2 mg/kg, ip administered on days 1 to 9 relative to control; format: functional; settings: route intraperitoneal
Outline: as §1

P388 [13] = experiment: In vivo antitumor activity against mouse P388 cells allografted in BDF/CDF mouse assessed as host survival time at 16 mg/kg, ip administered on days 1 to 9 relative to control; format: functional; settings: route intraperitoneal
Outline: as §1

[14] = Partition coefficient, log P of the compound; format: physicochemical; settings: octanol/water
P388 [15] = experiment: In vivo antitumor activity against mouse P388 cells allografted in BDF/CDF mouse assessed as host survival time at 0.125 mg/kg, ip administered on days 1 to 9 relative to control; format: functional; settings: route intraperitoneal
Outline: as §1

[16] = Drug metabolism in 0.01 M phosphate buffer assessed as hydrolysis rate after 3 hrs at 50 degC

`COc1cccc2c1C(=O)c1c(O)c3c(c(O)c1C2=O)C[C@@](O)(/C(C)=N/NC(=O)c1ccccc1)C[C@@H]3O[C@H]1C[C@H](N)[C@H](O)[C@H](C)O1.Cl` [ZORUBICIN HYDROCHLORIDE] showed an MCCD (Rattus norvegicus [1]) of 24 mg/kg, a half-life at 10 µM [2] of 5.4 h and a T/C (P388 [3]) of 133%. The ΔTm (Calf thymus DNA) was 11.7 °C, the pKa [4] was 4.19 and the T/C (P388 [5]) was 152%. The EC50 (L1210 [6]) was 1200 nM, the Ratio (Rattus norvegicus [7]) was 1.8 and the EC50 (L1210 [8]) was 2200 nM. It also gave a T/C (P388 [9]) of 192%, a T/C (P388 [10]) of 164% and a T/C (P388 [11]) of 140%. For the same compound, the T/C (P388 [12]) was 170%, the T/C (P388 [13]) was 112% and the logP [14] was 1.04.
Compound `COc1cccc2c1C(=O)c1c(O)c3c(c(O)c1C2=O)C[C@@](O)(/C(C)=N/NC(=O)c1ccc(Cl)cc1)C[C@@H]3O[C@H]1C[C@H](N)[C@H](O)[C@H](C)O1.Cl` has a T/C (P388 [15]) of 110%, an MCCD (Rattus norvegicus [1]) of 48 mg/kg and a half-life at 10 µM [2] of 0.617 h. For the same compound, the T/C (P388 [3]) was 145%, the ΔTm (Calf thymus DNA) was 11.4 °C and the pKa [4] was 4.03. For the same compound, the T/C (P388 [5]) was 145%, the EC50 (L1210 [6]) was 1000 nM and the Ratio (Rattus norvegicus [7]) was 3.5. For the same compound, the EC50 (L1210 [8]) was 1900 nM, the T/C (P388 [9]) was 211% and the Drug metabolism [16] was “metabolite_detected”. For the same compound, the T/C (P388 [10]) was 109%, the T/C (P388 [11]) was 139% and the T/C (P388 [12]) was 163%. For the same compound, the T/C (P388 [13]) was 63% and the logP [14] was 1.75.
`COc1cccc2c1C(=O)c1c(O)c3c(c(O)c1C2=O)C[C@@](O)(/C(C)=N/NC(=O)c1ccc(N(C)C)cc1)C[C@@H]3O[C@H]1C[C@H](N)[C@H](O)[C@H](C)O1.Cl` showed a T/C (P388 [15]) of 94%, an MCCD (Rattus norvegicus [1]) of 12 mg/kg and a half-life at 10 µM [2] of 9.23 h. For the same compound, the T/C (P388 [3]) was 111%, the ΔTm (Calf thymus DNA) was 10.7 °C and the pKa [4] was 4.97. It also gave a T/C (P388 [5]) of 154%, an EC50 (L1210 [6]) of 2500 nM and a Ratio (Rattus norvegicus [7]) of 0.8. It also gave an EC50 (L1210 [8]) of 2600 nM, a T/C (P388 [9]) of 172% and a T/C (P388 [10]) of 136%. For the same compound, the T/C (P388 [11]) was 154%, the T/C (P388 [12]) was 181% and the T/C (P388 [13]) was 89%. The logP [14] was 1.22.
`CCc1ccc(C(=O)N/N=C(\C)[C@]2(O)Cc3c(O)c4c(c(O)c3[C@@H](O[C@H]3C[C@H](N)[C@H](O)[C@H](C)O3)C2)C(=O)c2c(OC)cccc2C4=O)cc1.Cl` gave a T/C (P388 [15]) of 111%, an MCCD (Rattus norvegicus [1]) of 20 mg/kg and a T/C (P388 [3]) of 139%. The ΔTm (Calf thymus DNA) was 10.5 °C, the pKa [4] was 4.35 and the T/C (P388 [5]) was 154%. The EC50 (L1210 [6]) was 1100 nM, the Ratio (Rattus norvegicus [7]) was 1.5 and the EC50 (L1210 [8]) was 2600 nM. The T/C (P388 [9]) was 175%, the T/C (P388 [10]) was 93% and the T/C (P388 [11]) was 148%. The T/C (P388 [12]) was 175%, the T/C (P388 [13]) was 68% and the logP [14] was 2.06.
With `COc1cccc2c1C(=O)c1c(O)c3c(c(O)c1C2=O)C[C@@](O)(/C(C)=N/NC(=O)c1ccc(Cl)c(Cl)c1)C[C@@H]3O[C@H]1C[C@H](N)[C@H](O)[C@H](C)O1.Cl` the T/C (P388 [15]) was 117%, the MCCD (Rattus norvegicus [1]) was 40 mg/kg and the T/C (P388 [3]) was 137%. The ΔTm (Calf thymus DNA) was 11 °C, the pKa [4] was 3.62 and the T/C (P388 [5]) was 166%. It also gave an EC50 (L1210 [6]) of 1700 nM, a Ratio (Rattus norvegicus [7]) of 2.8 and an EC50 (L1210 [8]) of 2100 nM. For the same compound, the T/C (P388 [9]) was 163%, the T/C (P388 [10]) was 81% and the T/C (P388 [11]) was 157%. It also gave a T/C (P388 [12]) of 175%, a T/C (P388 [13]) of 54% and a logP [14] of 2.46.
`COc1cccc2c1C(=O)c1c(O)c3c(c(O)c1C2=O)C[C@@](O)(/C(C)=N/NC(=O)c1ccc(-c2ccccc2)cc1)C[C@@H]3O[C@H]1C[C@H](N)[C@H](O)[C@H](C)O1.Cl` gave a T/C (P388 [15]) of 107%, an MCCD (Rattus norvegicus [1]) of 40 mg/kg and a T/C (P388 [3]) of 134%. The ΔTm (Calf thymus DNA) was 10.3 °C, the pKa [4] was 3.97 and the T/C (P388 [5]) was 157%. The EC50 (L1210 [6]) was 1000 nM, the Ratio (Rattus norvegicus [7]) was 2.8 and the EC50 (L1210 [8]) was 1900 nM. The T/C (P388 [9]) was 190%, the T/C (P388 [10]) was 98% and the T/C (P388 [11]) was 138%. It also gave a T/C (P388 [12]) of 163%, a T/C (P388 [13]) of 63% and a logP [14] of 3.
`COc1cccc2c1C(=O)c1c(O)c3c(c(O)c1C2=O)C[C@@](O)(/C(C)=N/NC(=O)c1ccc(O)cc1)C[C@@H]3O[C@H]1C[C@H](N)[C@H](O)[C@H](C)O1.Cl` showed a T/C (P388 [15]) of 115%, an MCCD (Rattus norvegicus [1]) of 20 mg/kg and a T/C (P388 [3]) of 111%. The ΔTm (Calf thymus DNA) was 11.5 °C, the pKa [4] was 4.52 and the T/C (P388 [5]) was 145%. The EC50 (L1210 [6]) was 1900 nM, the Ratio (Rattus norvegicus [7]) was 1.5 and the EC50 (L1210 [8]) was 3600 nM. For the same compound, the T/C (P388 [9]) was 161%, the T/C (P388 [10]) was 181% and the T/C (P388 [11]) was 157%. It also gave a T/C (P388 [12]) of 160%, a T/C (P388 [13]) of 111% and a logP [14] of 0.37.
